{
  "source": "ChEMBL document CHEMBL4689842",
  "about": "“EUbOPEN Chemogenomics Library wave 1” (2021)",
  "tested_on": "U2OS",
  "assay": "Multiplex assay against U2OS",
  "type": "toxicity, cell-based",
  "conditions": "human",
  "outline": "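Hoechst33342, BioTracker Green Microtubule Cytoskeleton Dye, MitoTracker Red and Annexin V Alexa Fluor 680 were added to live cells at seeding, and imaging on a CQ1 microscope at 37°C and 5% CO2 followed compound addition. Gating by CellPathfinder machine learning separated cells into Hoechst high-intensity objects or normal cells, then normal cells into healthy, pyknosed or fragmented nuclei, then pyknosed cells into mitotic or apoptotic. Per cents of healthy-nucleus cells are reported for the tubulin, mitochondrial-mass and membrane-permeability phenotypes.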",
  "key": {"[1]": {"conditions": "12 h, 10 µM, compound concentration 10 uM, replicate 1"}, "[2]": {"conditions": "12 h, 10 µM, compound concentration 10 uM, replicate 2"}, "[3]": {"conditions": "24 h, 10 µM, compound concentration 10 uM, replicate 1"}, "[4]": {"conditions": "24 h, 10 µM, compound concentration 10 uM, replicate 2"}, "[5]": {"conditions": "12 h, 1 µM, compound concentration 1 uM, replicate 1"}, "[6]": {"conditions": "12 h, 1 µM, compound concentration 1 uM, replicate 2"}, "[7]": {"conditions": "24 h, 1 µM, compound concentration 1 uM, replicate 1"}, "[8]": {"conditions": "24 h, 1 µM, compound concentration 1 uM, replicate 2"}, "[9]": {"conditions": "48 h, 1 µM, compound concentration 1 uM, replicate 1"}, "[10]": {"conditions": "48 h, 1 µM, compound concentration 1 uM, replicate 2"}, "[11]": {"conditions": "48 h, 10 µM, compound concentration 10 uM, replicate 1"}, "[12]": {"conditions": "48 h, 10 µM, compound concentration 10 uM, replicate 2"}},
  "note": "“And” between values parts separate entries of the source, which are not always exact repeats. Equal values may be shown once.",
  "data": [
    {"smiles": "CNCc1ccccc1-c1csc([C@@H](C)Nc2nc(C)nc3cc(OC)c(OC)cc23)c1", "note": "[BAY-293]", "values": [
      {"measurement": "Population Apoptotic (%)", "setting": "[1]", "value": "63% and 46%"},
      {"measurement": "Population Healthy Nuclei (%)", "setting": "[1]", "value": "36% and 80%"},
      {"measurement": "Population Hoechst High Intensity Objects (%)", "setting": "[1]", "value": "5% and 4%"},
      {"measurement": "Population Membrane Permeable-Phenotype (%)", "setting": "[1]", "value": "73% and 54%"},
      {"measurement": "Population Mitochondria Different-Phenotype (%)", "setting": "[1]", "value": "88% and 36%"},
      {"measurement": "Population Mitotic Cells (%)", "setting": "[1]", "value": "36% and 53%"},
      {"measurement": "Population Normal (%)", "setting": "[1]", "value": "94% and 95%"},
      {"measurement": "Population Tubulin-Different-Phenotype (%)", "setting": "[1]", "value": "100% and 98%"},
      {"measurement": "Population Apoptotic (%)", "setting": "[2]", "value": "54% and 52%"},
      {"measurement": "Population Fragmented Nuclei (%)", "setting": "[2]", "value": "9% and 17%"},
      {"measurement": "Population Healthy Nuclei (%)", "setting": "[2]", "value": "72% and 52%"},
      {"measurement": "Population Hoechst High Intensity Objects (%)", "setting": "[2]", "value": "14% and 16%"},
      {"measurement": "Population Membrane Permeable-Phenotype (%)", "setting": "[2]", "value": "46% and 75%"},
      {"measurement": "Population Mitochondria Different-Phenotype (%)", "setting": "[2]", "value": "56% and 97%"},
      {"measurement": "Population Mitotic Cells (%)", "setting": "[2]", "value": "45% and 47%"},
      {"measurement": "Population Normal (%)", "setting": "[2]", "value": "85% and 83%"},
      {"measurement": "Population Pyknosed Nuclei (%)", "setting": "[2]", "value": "17% and 30%"},
      {"measurement": "Population Tubulin-Different-Phenotype (%)", "setting": "[2]", "value": 97, "unit": "%"},
      {"measurement": "Population Apoptotic (%)", "setting": "[3]", "value": 91, "unit": "%"},
      {"measurement": "Population Fragmented Nuclei (%)", "setting": "[3]", "value": "19% and 7%"},
      {"measurement": "Population Hoechst High Intensity Objects (%)", "setting": "[3]", "value": "19% and 7%"},
      {"measurement": "Population Membrane Permeable-Phenotype (%)", "setting": "[3]", "value": "100% and 52%"},
      {"measurement": "Population Mitochondria Different-Phenotype (%)", "setting": "[3]", "value": "100% and 64%"},
      {"measurement": "Population Mitotic Cells (%)", "setting": "[3]", "value": 8, "unit": "%"},
      {"measurement": "Population Normal (%)", "setting": "[3]", "value": "80% and 92%"},
      {"measurement": "Population Pyknosed Nuclei (%)", "setting": "[3]", "value": "66% and 27%"},
      {"measurement": "Population Tubulin-Different-Phenotype (%)", "setting": "[3]", "value": "100% and 97%"},
      {"measurement": "Population Apoptotic (%)", "setting": "[4]", "value": "84% and 45%"},
      {"measurement": "Population Fragmented Nuclei (%)", "setting": "[4]", "value": "25% and 10%"},
      {"measurement": "Population Healthy Nuclei (%)", "setting": "[4]", "value": "30% and 60%"},
      {"measurement": "Population Hoechst High Intensity Objects (%)", "setting": "[4]", "value": "10% and 8%"},
      {"measurement": "Population Membrane Permeable-Phenotype (%)", "setting": "[4]", "value": "91% and 43%"},
      {"measurement": "Population Mitochondria Different-Phenotype (%)", "setting": "[4]", "value": "95% and 72%"},
      {"measurement": "Population Normal (%)", "setting": "[4]", "value": "89% and 91%"},
      {"measurement": "Population Pyknosed Nuclei (%)", "setting": "[4]", "value": "44% and 28%"},
      {"measurement": "Population Tubulin-Different-Phenotype (%)", "setting": "[4]", "value": "95% and 96%"}
    ]},
    {"smiles": "Cc1ccccc1C(c1ccccc1C)N1C2CCC1CC(O)(c1ccccc1)C2", "note": "(configuration not stated)", "values": [
      {"measurement": "Population Healthy Nuclei (%)", "setting": "[5]", "value": 82, "unit": "%"},
      {"measurement": "Population Mitotic Cells (%)", "setting": "[5]", "value": 66, "unit": "%"},
      {"measurement": "Population Normal (%)", "setting": "[5]", "value": 89, "unit": "%"},
      {"measurement": "Total Cell Count", "setting": "[5]", "value": 131},
      {"measurement": "Population Healthy Nuclei (%)", "setting": "[6]", "value": 81, "unit": "%"},
      {"measurement": "Population Mitotic Cells (%)", "setting": "[6]", "value": 50, "unit": "%"},
      {"measurement": "Population Normal (%)", "setting": "[6]", "value": 90, "unit": "%"},
      {"measurement": "Total Cell Count", "setting": "[6]", "value": 80},
      {"measurement": "Population Healthy Nuclei (%)", "setting": "[1]", "value": 73, "unit": "%"},
      {"measurement": "Population Mitotic Cells (%)", "setting": "[1]", "value": 64, "unit": "%"},
      {"measurement": "Population Normal (%)", "setting": "[1]", "value": 96, "unit": "%"},
      {"measurement": "Total Cell Count", "setting": "[1]", "value": 158},
      {"measurement": "Population Healthy Nuclei (%)", "setting": "[2]", "value": 81, "unit": "%"},
      {"measurement": "Population Mitotic Cells (%)", "setting": "[2]", "value": 60, "unit": "%"},
      {"measurement": "Population Normal (%)", "setting": "[2]", "value": 86, "unit": "%"},
      {"measurement": "Total Cell Count", "setting": "[2]", "value": 71},
      {"measurement": "Population Healthy Nuclei (%)", "setting": "[7]", "value": 82, "unit": "%"},
      {"measurement": "Population Mitotic Cells (%)", "setting": "[7]", "value": 88, "unit": "%"},
      {"measurement": "Population Normal (%)", "setting": "[7]", "value": 97, "unit": "%"},
      {"measurement": "Total Cell Count", "setting": "[7]", "value": 149},
      {"measurement": "Population Healthy Nuclei (%)", "setting": "[8]", "value": 77, "unit": "%"},
      {"measurement": "Population Mitotic Cells (%)", "setting": "[8]", "value": 80, "unit": "%"},
      {"measurement": "Population Normal (%)", "setting": "[8]", "value": 95, "unit": "%"},
      {"measurement": "Total Cell Count", "setting": "[8]", "value": 89},
      {"measurement": "Population Healthy Nuclei (%)", "setting": "[3]", "value": 74, "unit": "%"},
      {"measurement": "Population Mitotic Cells (%)", "setting": "[3]", "value": 65, "unit": "%"},
      {"measurement": "Total Cell Count", "setting": "[3]", "value": 201},
      {"measurement": "Population Healthy Nuclei (%)", "setting": "[4]", "value": 65, "unit": "%"},
      {"measurement": "Population Mitotic Cells (%)", "setting": "[4]", "value": 50, "unit": "%"},
      {"measurement": "Population Normal (%)", "setting": "[4]", "value": 93, "unit": "%"},
      {"measurement": "Total Cell Count", "setting": "[4]", "value": 85},
      {"measurement": "Population Healthy Nuclei (%)", "setting": "[9]", "value": 89, "unit": "%"},
      {"measurement": "Population Mitotic Cells (%)", "setting": "[9]", "value": 68, "unit": "%"},
      {"measurement": "Total Cell Count", "setting": "[9]", "value": 157},
      {"measurement": "Population Healthy Nuclei (%)", "setting": "[10]", "value": 88, "unit": "%"},
      {"measurement": "Population Mitotic Cells (%)", "setting": "[10]", "value": 87, "unit": "%"},
      {"measurement": "Population Normal (%)", "setting": "[10]", "value": 97, "unit": "%"},
      {"measurement": "Total Cell Count", "setting": "[10]", "value": 98},
      {"measurement": "Population Healthy Nuclei (%)", "setting": "[11]", "value": 71, "unit": "%"},
      {"measurement": "Population Mitotic Cells (%)", "setting": "[11]", "value": 43, "unit": "%"},
      {"measurement": "Population Normal (%)", "setting": "[11]", "value": 95, "unit": "%"},
      {"measurement": "Total Cell Count", "setting": "[11]", "value": 289},
      {"measurement": "Population Healthy Nuclei (%)", "setting": "[12]", "value": 68, "unit": "%"},
      {"measurement": "Population Mitotic Cells (%)", "setting": "[12]", "value": 40, "unit": "%"},
      {"measurement": "Population Normal (%)", "setting": "[12]", "value": 85, "unit": "%"},
      {"measurement": "Total Cell Count", "setting": "[12]", "value": 141}
    ]}
  ]
}
